Test results published in ChEMBL document CHEMBL2163317, “Selective inhibition of the tumor marker aldo-keto reductase family member 1B10 by oleanolic acid” (J Nat Prod, 2011).
Active and inactive are the calls of the source. No cut-off for these calls is given here.

Columns and labels:
[1] = molecular target: T1, Aldo-keto reductase family 1 member B10 (Homo sapiens, UniProt O60218); assay: Inhibition of reductase activity of N-terminal 6His-tagged human AKR1B10 expressed in Escherichia coli BL21(DE3) assessed as pyridine-3-aldehyde reduction
Summary of the method: (§1)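 Forward reductase assay at 25 C with purified recombinant enzyme from E. coli BL21(DE3) pLysS. Buffer was 0.1 M potassium phosphate pH 7.4 with 0.1 mM NADPH and 0.2 mM pyridine-3-aldehyde. Rate read as NADPH absorbance change at 340 nm. IC50 reported as mean of at least three determinations. Selectivity is the AKR1B1 IC50 divided by the AKR1B10 IC50.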
Target sequence in this assay (O60218 whole entry): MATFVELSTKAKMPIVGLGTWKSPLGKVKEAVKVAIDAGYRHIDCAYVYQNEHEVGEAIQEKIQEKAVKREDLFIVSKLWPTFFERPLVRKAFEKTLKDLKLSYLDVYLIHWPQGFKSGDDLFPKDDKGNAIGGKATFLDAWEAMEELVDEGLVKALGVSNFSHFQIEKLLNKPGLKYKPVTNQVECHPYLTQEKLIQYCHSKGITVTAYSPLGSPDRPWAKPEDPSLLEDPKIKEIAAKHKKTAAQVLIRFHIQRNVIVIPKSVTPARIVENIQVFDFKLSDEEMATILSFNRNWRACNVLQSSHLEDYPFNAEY

Homo sapiens = species: Homo sapiens; assay: Selectivity ratio of IC50 for human recombinant AKR1B1 to IC50 for human AKR1B10; summary of the method: as §1
[2] = molecular target: Aldo-keto reductase family 1 member B1 (Homo sapiens, UniProt P15121); assay: Inhibition of reductase activity of N-terminal 6His-tagged human recombinant AKR1B1 expressed in Escherichia coli BL21(DE3) assessed as assessed as pyridine-3-aldehyde reduction; summary of the method: as §1
[3] = molecular target: T1, Aldo-keto reductase family 1 member B10; assay: Inhibition of N-terminal 6His-tagged human AKR1B10 overexpressed in human HeLa cells assessed as inhibition of […] at 1 uM pretreated for 2 hrs before [1-14C]farnesol challenge measured after 6 hrs; type: cell-based
Summary of the method: (§2)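 HeLa cells were transfected with a pGW1 plasmid carrying AKR1B10 cDNA. Culture was DMEM with 10% FBS at 37 C and 5% CO2. Cells were pretreated with inhibitor for 2 h, then incubated with 20 μM [1-14C] labelled substrate for 6 h. Inhibition of farnesal reduction is the mean of duplicate experiments.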
Target sequence in this assay (O60218 whole entry, looked up): as the sequence (O60218 whole entry) above

DNA polymerase beta = DNA polymerase beta (Homo sapiens, UniProt P06746); assay: Inhibition of DNA polymerase beta
Phospholipase A2 = Phospholipase A2 (Homo sapiens, UniProt P04054); assay: Inhibition of phospholipase A2
Phospholipase A2, sequence (P04054 whole entry): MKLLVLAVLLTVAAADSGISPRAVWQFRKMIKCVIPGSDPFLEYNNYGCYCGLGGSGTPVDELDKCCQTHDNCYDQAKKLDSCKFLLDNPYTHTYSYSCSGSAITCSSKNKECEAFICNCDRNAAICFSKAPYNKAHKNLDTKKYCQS

HT-29 [4] = assay: Cytotoxicity against human HT-29 cells at 10 uM after 96 hrs by trypan blue exclusion assay; type: functional, cell-based
HT-29 [5] = assay: Cytotoxicity against human HT-29 cells at 30 uM after 96 hrs by trypan blue exclusion assay; type: functional, cell-based
HT-29 [6] = assay: Inhibition of AKR1B10 mRNA expression in human HT-29 cells at 3 to 30 uM after 24 hrs by RT-PCR analysis; type: functional, cell-based
Summary of the method: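 HT29 cells were treated for 24 h with 3, 10 and 30 μM compound. Total RNA was then extracted, and AKR1B10 mRNA was analysed by reverse transcription-PCR.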

HT-29 [7] = assay: Cytotoxicity against human mitomycin C-resistant HT-29 cells assessed as growth inhibition after 96 hrs by trypan blue exclusion assay; type: functional, cell-based
HT-29 [8] = assay: Cytotoxicity against human HT-29 cells after 96 hrs by trypan blue exclusion assay; type: functional; settings: HT-29, 96 h, read-out: LD50 (the source's name)
[9] = molecular target: T1, Aldo-keto reductase family 1 member B10; assay: Inhibition of N-terminal 6His-tagged human AKR1B10 overexpressed in human HeLa cells assessed as inhibition of […] pretreated for 2 hrs before [1-14C]farnesol challenge measured after 6 hrs; type: cell-based; summary of the method: as §2
Target sequence in this assay (O60218 whole entry, looked up): as the sequence (O60218 whole entry) above

[10] = molecular target: T1, Aldo-keto reductase family 1 member B10; assay: Competitive inhibition of dehydrogenase activity of N-terminal 6His-tagged human AKR1B10 expressed in Escherichia coli BL21(DE3) assessed as NADP+-linked geraniol oxidation
Target sequence in this assay (O60218 whole entry): as above

[11] = molecular target: Aldo-keto reductase family 1 member B10 (Homo sapiens, UniProt O60218, K125L); assay: Competitive inhibition of dehydrogenase activity of N-terminal 6His-tagged human AKR1B10 K125L mutant expressed in Escherichia coli BL21(DE3) assessed as NADP+-linked geraniol oxidation
Aldo-keto reductase family 1 member B10 (Homo sapiens, UniProt O60218, K125L), sequence (O60218 whole entry K125L): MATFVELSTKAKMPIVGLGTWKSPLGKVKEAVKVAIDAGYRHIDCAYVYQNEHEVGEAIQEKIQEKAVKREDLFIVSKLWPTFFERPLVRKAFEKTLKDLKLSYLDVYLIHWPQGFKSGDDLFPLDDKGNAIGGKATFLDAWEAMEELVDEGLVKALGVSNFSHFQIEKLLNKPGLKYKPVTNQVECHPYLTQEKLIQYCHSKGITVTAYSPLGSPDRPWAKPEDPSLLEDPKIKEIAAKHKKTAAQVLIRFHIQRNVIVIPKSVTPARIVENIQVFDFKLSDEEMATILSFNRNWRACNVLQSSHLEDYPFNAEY

[12] = molecular target: Aldo-keto reductase family 1 member B10 (Homo sapiens, UniProt O60218, V301L); assay: Competitive inhibition of dehydrogenase activity of N-terminal 6His-tagged human AKR1B10 V301L mutant expressed in Escherichia coli BL21(DE3) assessed as NADP+-linked geraniol oxidation
Aldo-keto reductase family 1 member B10 (Homo sapiens, UniProt O60218, V301L), sequence (O60218 whole entry V301L): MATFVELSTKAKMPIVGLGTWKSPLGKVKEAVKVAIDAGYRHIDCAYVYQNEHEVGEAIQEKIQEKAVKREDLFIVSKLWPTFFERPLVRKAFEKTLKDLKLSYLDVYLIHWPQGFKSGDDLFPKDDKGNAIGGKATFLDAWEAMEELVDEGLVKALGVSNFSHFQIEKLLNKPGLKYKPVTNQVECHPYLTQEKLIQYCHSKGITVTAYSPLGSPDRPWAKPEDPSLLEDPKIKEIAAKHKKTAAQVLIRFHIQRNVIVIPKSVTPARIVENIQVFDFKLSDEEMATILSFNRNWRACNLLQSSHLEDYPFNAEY

[13] = molecular target: Aldo-keto reductase family 1 member B10 (Homo sapiens, UniProt O60218, Q303S); assay: Competitive inhibition of dehydrogenase activity of N-terminal 6His-tagged human AKR1B10 Q303S mutant expressed in Escherichia coli BL21(DE3) assessed as NADP+-linked geraniol oxidation
Aldo-keto reductase family 1 member B10 (Homo sapiens, UniProt O60218, Q303S), sequence (O60218 whole entry Q303S): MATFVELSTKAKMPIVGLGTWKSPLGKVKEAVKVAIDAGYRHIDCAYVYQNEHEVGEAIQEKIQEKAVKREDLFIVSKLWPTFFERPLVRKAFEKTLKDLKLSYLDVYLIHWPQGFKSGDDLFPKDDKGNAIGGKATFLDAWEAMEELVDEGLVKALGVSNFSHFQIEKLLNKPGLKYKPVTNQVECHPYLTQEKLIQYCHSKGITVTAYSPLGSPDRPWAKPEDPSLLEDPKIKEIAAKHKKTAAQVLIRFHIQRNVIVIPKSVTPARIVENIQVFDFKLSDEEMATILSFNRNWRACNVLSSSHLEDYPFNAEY

[14] = molecular target: T1, Aldo-keto reductase family 1 member B10; assay: Non-competitive inhibition of reductase activity of N-terminal 6His-tagged human AKR1B10 expressed in Escherichia coli BL21(DE3) assessed as pyridine-3-aldehyde reduction
Target sequence in this assay (O60218 whole entry, looked up): as the sequence (O60218 whole entry) above

[15] = molecular target: Aldo-keto reductase family 1 member B10 (Homo sapiens, UniProt O60218, W220Y); assay: Competitive inhibition of dehydrogenase activity of N-terminal 6His-tagged human AKR1B10 W220Y mutant expressed in Escherichia coli BL21(DE3) assessed as NADP+-linked geraniol oxidation
Aldo-keto reductase family 1 member B10 (Homo sapiens, UniProt O60218, W220Y), sequence (O60218 whole entry W220Y): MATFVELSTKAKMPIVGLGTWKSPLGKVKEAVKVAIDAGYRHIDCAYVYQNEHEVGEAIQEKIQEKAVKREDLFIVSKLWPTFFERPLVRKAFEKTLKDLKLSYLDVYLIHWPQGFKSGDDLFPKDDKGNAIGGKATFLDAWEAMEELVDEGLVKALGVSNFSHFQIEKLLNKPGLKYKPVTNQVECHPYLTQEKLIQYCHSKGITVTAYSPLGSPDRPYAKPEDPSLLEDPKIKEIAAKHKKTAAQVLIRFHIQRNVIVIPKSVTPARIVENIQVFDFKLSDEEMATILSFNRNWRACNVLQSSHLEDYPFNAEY

## C[C@H]1[C@H](C)CC[C@]2(C(=O)O)CC[C@]3(C)C(=CC[C@@H]4[C@@]5(C)C[C@@H](O)[C@H](O)[C@@](C)(CO)[C@@H]5CC[C@]43C)[C@H]12 [ASIATIC ACID]
[1]
  IC50: 5.9 µM
Homo sapiens
  Ratio IC50: 6
[2]
  IC50: 34 µM

## C=C(C)[C@@H]1CC[C@]2(C(=O)O)CC[C@]3(C)[C@H](CC[C@@H]4[C@@]5(C)CC[C@H](O)C(C)(C)[C@@H]5CC[C@]43C)[C@@H]12 [BETULINIC ACID]
[1]
  IC50: 2 µM
Homo sapiens
  Ratio IC50: 6
[2]
  IC50: 11 µM

## CC1(C)[C@@H](O)CC[C@]2(C)[C@H]3C(=O)C=C4[C@@H]5C[C@@](C)(C(=O)O)CC[C@]5(C)CC[C@@]4(C)[C@]3(C)CC[C@@H]12 [ENOXOLONE]
[1]
  IC50: 4.9 µM
[3]
  inhibition: Active
Homo sapiens
  Ratio IC50: 57
[2]
  IC50: 280 µM

## CC1(C)CC[C@]2(CO)CC[C@]3(C)C(=CC[C@@H]4[C@@]5(C)CC[C@H](O)C(C)(C)[C@@H]5CC[C@]43C)[C@@H]2C1 [ERYTHRODIOL]
[1]
  IC50: 30 µM
Homo sapiens
  Ratio IC50: 3
[2]
  IC50: 84 µM

## C[C@H](CCC(=O)O)[C@H]1CC[C@H]2[C@@H]3CC[C@@H]4C[C@@H](O)CC[C@]4(C)[C@H]3CC[C@]12C [ISOLITHOCHOLIC ACID]
[1]
  Ki: 0.015 µM

## CC1(C)CC[C@]2(C(=O)O)CC[C@]3(C)C(=CC[C@@H]4[C@@]5(C)C[C@@H](O)[C@H](O)C(C)(C)[C@@H]5CC[C@]43C)[C@@H]2C1 [MASLINIC ACID]
[1]
  IC50: 0.63 µM
Homo sapiens
  Ratio IC50: 114
[2]
  IC50: 72 µM

## CC1(C)CC[C@]2(C(=O)O)CC[C@]3(C)C(=CC[C@@H]4[C@@]5(C)CC[C@H](O)C(C)(C)[C@@H]5CC[C@]43C)[C@@H]2C1 [OLEANOLIC_ACID]
DNA polymerase beta
  IC50: 3 µM
Phospholipase A2
  IC50: 3 µM
HT-29 [4]
  Activity: Active
HT-29 [5]
  Activity: Active
[3]
  inhibition: Active
[2]
  IC50: 124 µM
HT-29 [6]
  inhibition: inactive
HT-29 [7]
  growth inhibition (GI): Dose-dependent effect
HT-29 [8]
  CC50: 180 µM

## COc1ccc2c(C(=S)N(C)CC(=O)O)cccc2c1C(F)(F)F [TOLRESTAT]
[1]
  Ki: 0.05 µM
HT-29 [5]
  Activity: Active
[9]
  inhibition: Active

## C[C@H]1[C@H](C)CC[C@]2(C(=O)O)CC[C@]3(C)C(=CC[C@@H]4[C@@]5(C)CC[C@H](O)C(C)(C)[C@@H]5CC[C@]43C)[C@H]12 [URSOLIC ACID]
[10]
  Ki: 2 µM
[1]
  IC50: 4 µM
[11]
  Ki: 2.8 µM
[12]
  Ki: 2.1 µM
[13]
  Ki: 3.7 µM
[14]
  inhibition: Active
[15]
  Ki: 6 µM
Homo sapiens
  Ratio IC50: 10
[2]
  IC50: 41 µM
